Activity calls are given as the source filed them. The calls are words filed in the database; no cut-off is given here.

From ChEMBL document CHEMBL3272284, “Drugs derived from cannabinoids. 6. Synthesis of cyclic analogues of dimethylheptylpyran” (1976) come the findings set out here.

In assay [1] the test system is Rattus norvegicus. The assay is described as follows: Antihypertensive activity in rat assessed as reduction of blood pressure at 10 mg/kg, po after 24 hrs. More on the design: scale not given: the % may be the effect or the level left. It is filed as functional. The method in brief:
(§1)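 Cardiovascular screen in hypertensive rats. Compounds were given orally and blood pressure was measured after dosing, with readings taken at 3 h and over 24 h. Activity is expressed as percent decrease in blood pressure.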

Assay [2] has as its system Rattus norvegicus. The assay is described as follows: Antihypertensive activity in rat assessed as reduction of blood pressure at 0.1 mg/kg, po. It is filed as functional. More on the design: scale not given: the % may be the effect or the level left. The method in brief:
as §1

Assay [3] relates to Mus musculus. The assay is described as follows: […] activity in mouse assessed as protection against audiogenic seizure up to 30 mg/kg, po. More on the design: dose 30 mg/kg. Format: functional, organism-based.
Assay [4] deals with Mus musculus. Put plainly: Central nervous system activity in mouse assessed as fighting at 10 mg/kg, po. Format: functional, organism-based. Details: dose 10 mg/kg.
The test system of assay [5] is Rattus norvegicus. The assay is described as follows: Antihypertensive activity in po dosed rat assessed as reduction of blood pressure. Format: functional, organism-based. Summed up:
as §1

The test system of assay [6] is Rattus norvegicus. The assay is described as follows: Antidepressant activity in rat assessed as motor activity at 5 mg/kg, po. Format: functional, organism-based. More on the design: dose 5 mg/kg.
Assay [7] relates to Rattus norvegicus. The assay is described as follows: Antihypertensive activity in rat assessed as reduction of blood pressure at 10 mg/kg, po after 3 hrs. Format: functional. More on the design: scale not given: the % may be the effect or the level left. Summed up:
as §1

`CCCCCC(C)C(C)c1cc(O)c2c(c1)OC(C)(C)C1=C2CC(C)CC1` (stereo not given): the Activity stood at 38% in the assay with Rattus norvegicus [1] and 8% with Rattus norvegicus [2].
Take `CCCCCC1Cc2c(cc3c(c2O)C2=C(CCC(C)C2)C(C)(C)O3)C1C` (stereo not given): the outcome in the assay with Mus musculus [3], in the assay with Mus musculus [4], in the assay on Rattus norvegicus [5] and in the assay with Rattus norvegicus [6] was inactive.
Turning to `CCCCCC1Cc2c(cc(O)c3c2OC(C)(C)C2=C3CC(C)CC2)C1C` (stereo not given), the outcome in the assay on Mus musculus [3], in the assay with Mus musculus [4] and in the assay with Rattus norvegicus [6] was inactive. Besides, in the assay on Rattus norvegicus [7], the Activity is 6%.
